Active and inactive are the calls of the source. No cut-off for these calls is given here.
Tests used:
Assay type in all cases: cell-based
[1] = biological target: T1, Transient receptor potential cation channel subfamily M member 2 (Homo sapiens, UniProt O94759); assay: Inhibition of human TRPM2 expressed in HEK293 cells assessed as reduction in H2O2-induced intracellular calcium flux at 30 uM after 30 mins by Fluo3-AM dye based fluorescence imaging assay
[2] = biological target: T1, Transient receptor potential cation channel subfamily M member 2; assay: Inhibition of human TRPM2 expressed in HEK293 cells assessed as reduction in ADPR-induced channel currents at 30 uM treated extracellularly after 60 secs by whole cell patch clamp electrophysiology method relative to control
Procedure, shortened: (§1)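 Tetracycline-inducible HEK293 stably expressing human TRPM2 (1 µg/mL tetracycline), whole-cell patch clamp at room temperature. ECS (mM): 145 NaCl, 5.6 KCl, 2 MgCl2, 1.2 CaCl2, 10 HEPES, pH 7.2. ICS contained 500 µM ADPR (pH 7.3). Compound was added to ECS. Held at 0 mV with 500 ms ramps from -100 to 100 mV every 5 s. IC50 came from concentration–response curves; mean ± SEM from at least five cells.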

[3] = biological target: T1, Transient receptor potential cation channel subfamily M member 2; assay: Inhibition of human TRPM2 expressed in HEK293 cells assessed as reduction in ADPR-induced channel currents at 3 uM treated extracellularly after 60 secs by whole cell patch clamp electrophysiology method relative to control; procedure, shortened: as §1
[4] = test system: Transient receptor potential cation channel subfamily M member 2 (Homo sapiens), O94759 [D964A]; assay: Inhibition of human TRPM2 D964A mutant expressed in HEK293 cells assessed as reduction in ADPR-induced channel currents at 30 uM treated extracellularly after 50 to 200 secs by whole cell patch clamp electrophysiology method relative to control
[5] = biological target: T1, Transient receptor potential cation channel subfamily M member 2; assay: Inhibition of human TRPM2 expressed in HEK293 cells assessed as reduction in ADPR-induced channel currents at 30 to 1000 uM treated simultaneously after 60 secs by whole cell patch clamp electrophysiology method
Procedure, shortened: (§2)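 Human TRPM2 in tetracycline-inducible HEK293, recorded by whole-cell patch clamp at room temperature. Compound at 30 µM or 1 mM was added to the pipette ICS together with 500 µM ADPR; the ICS (mM) was 147 NaCl, 1 EGTA, 1 MgCl2, 24 HEPES, pH 7.3. Ramps ran from -100 to 100 mV every 5 s from a 0 mV hold, with leak subtraction from the first three ramps.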

[6] = test system: Transient receptor potential cation channel subfamily M member 2 (Homo sapiens), O94759 [H995A]; assay: Inhibition of human TRPM2 H995A mutant expressed in HEK293 cells assessed as reduction in ADPR-induced channel currents at 30 uM treated extracellularly after 50 to 200 secs by whole cell patch clamp electrophysiology method
[7] = biological target: T1, Transient receptor potential cation channel subfamily M member 2; assay: Inhibition of human TRPM2 expressed in HEK293 cells assessed as reduction in ADPR-induced channel currents at 30 to 1000 uM treated intracellularly after 60 secs by whole cell patch clamp electrophysiology method; procedure, shortened: as §2
[8] = biological target: T2, Transient receptor potential cation channel subfamily M member 8 (Homo sapiens, UniProt Q7Z2W7); assay: Inhibition of human TRPM8 expressed in HEK293 cells assessed as reduction in H2O2-induced intracellular calcium flux after 30 mins by Fluo4-AM dye based fluorescence assay
Target sequence in this assay (Q7Z2W7 whole entry): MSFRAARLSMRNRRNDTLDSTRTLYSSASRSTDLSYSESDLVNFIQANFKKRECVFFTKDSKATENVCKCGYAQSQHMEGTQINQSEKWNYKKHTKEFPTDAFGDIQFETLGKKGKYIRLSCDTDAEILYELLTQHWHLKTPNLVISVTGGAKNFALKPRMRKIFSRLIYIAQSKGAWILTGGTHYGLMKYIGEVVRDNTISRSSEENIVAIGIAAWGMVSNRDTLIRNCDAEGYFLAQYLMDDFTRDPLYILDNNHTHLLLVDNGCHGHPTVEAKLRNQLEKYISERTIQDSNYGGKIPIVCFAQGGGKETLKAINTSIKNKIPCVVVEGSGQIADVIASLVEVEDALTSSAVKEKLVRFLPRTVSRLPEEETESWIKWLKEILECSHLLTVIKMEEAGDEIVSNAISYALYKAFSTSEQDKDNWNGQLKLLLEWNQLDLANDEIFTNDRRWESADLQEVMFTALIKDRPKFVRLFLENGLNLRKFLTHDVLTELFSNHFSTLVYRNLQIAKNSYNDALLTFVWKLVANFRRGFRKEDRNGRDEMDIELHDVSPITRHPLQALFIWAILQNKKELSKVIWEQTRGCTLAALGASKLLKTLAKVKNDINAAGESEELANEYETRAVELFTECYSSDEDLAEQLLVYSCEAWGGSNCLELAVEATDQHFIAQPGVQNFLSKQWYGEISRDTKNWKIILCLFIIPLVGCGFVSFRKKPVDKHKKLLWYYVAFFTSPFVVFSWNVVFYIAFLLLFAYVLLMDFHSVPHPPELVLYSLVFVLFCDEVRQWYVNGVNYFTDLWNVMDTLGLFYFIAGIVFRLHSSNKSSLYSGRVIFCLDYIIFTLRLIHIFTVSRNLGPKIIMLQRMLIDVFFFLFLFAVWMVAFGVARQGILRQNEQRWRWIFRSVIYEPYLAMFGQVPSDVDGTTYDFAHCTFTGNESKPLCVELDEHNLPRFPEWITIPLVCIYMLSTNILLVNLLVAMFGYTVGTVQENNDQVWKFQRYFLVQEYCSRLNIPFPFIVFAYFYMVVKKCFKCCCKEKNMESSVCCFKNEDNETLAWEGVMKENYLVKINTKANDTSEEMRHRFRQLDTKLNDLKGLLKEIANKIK

[9] = biological target: T1, Transient receptor potential cation channel subfamily M member 2; assay: Inhibition of human TRPM2 expressed in HEK293 cells assessed as reduction in ADPR-induced channel currents treated extracellularly after 60 secs by whole cell patch clamp electrophysiology method; procedure, shortened: as §1
[10] = biological target: T2, Transient receptor potential cation channel subfamily M member 8; assay: Inhibition of human TRPM8 expressed in HEK293 cells assessed as reduction in menthol-induced channel currents at 30 uM treated extracellularly after 60 secs by whole cell patch clamp electrophysiology method relative to control
Procedure, shortened: (§3)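 HEK293 were transiently transfected with human TRPM8 (pcDNA4/TO) plus GFP using Lipofectamine 2000 and recorded 24–48 h later by whole-cell patch clamp. TRPM8 was activated by 1 mM menthol in ECS. Compound at 30 µM was placed in ECS or ICS, with 0.1 mM 2-APB as reference inhibitor. Mean peak currents reported as mean ± SEM, n = 5.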
Target sequence in this assay (Q7Z2W7 whole entry, looked up): as the sequence (Q7Z2W7 whole entry) above

[11] = biological target: T2, Transient receptor potential cation channel subfamily M member 8; assay: Inhibition of human TRPM8 expressed in HEK293 cells assessed as reduction in menthol-induced channel currents at 30 uM treated intracellularly via pipette after 60 secs by whole cell patch clamp electrophysiology method; procedure, shortened: as §3
Target sequence in this assay (Q7Z2W7 whole entry, looked up): as the sequence (Q7Z2W7 whole entry) above

Sequence of Transient receptor potential cation channel subfamily M member 2 (Homo sapiens), O94759 [H995A] (O94759 whole entry H995A): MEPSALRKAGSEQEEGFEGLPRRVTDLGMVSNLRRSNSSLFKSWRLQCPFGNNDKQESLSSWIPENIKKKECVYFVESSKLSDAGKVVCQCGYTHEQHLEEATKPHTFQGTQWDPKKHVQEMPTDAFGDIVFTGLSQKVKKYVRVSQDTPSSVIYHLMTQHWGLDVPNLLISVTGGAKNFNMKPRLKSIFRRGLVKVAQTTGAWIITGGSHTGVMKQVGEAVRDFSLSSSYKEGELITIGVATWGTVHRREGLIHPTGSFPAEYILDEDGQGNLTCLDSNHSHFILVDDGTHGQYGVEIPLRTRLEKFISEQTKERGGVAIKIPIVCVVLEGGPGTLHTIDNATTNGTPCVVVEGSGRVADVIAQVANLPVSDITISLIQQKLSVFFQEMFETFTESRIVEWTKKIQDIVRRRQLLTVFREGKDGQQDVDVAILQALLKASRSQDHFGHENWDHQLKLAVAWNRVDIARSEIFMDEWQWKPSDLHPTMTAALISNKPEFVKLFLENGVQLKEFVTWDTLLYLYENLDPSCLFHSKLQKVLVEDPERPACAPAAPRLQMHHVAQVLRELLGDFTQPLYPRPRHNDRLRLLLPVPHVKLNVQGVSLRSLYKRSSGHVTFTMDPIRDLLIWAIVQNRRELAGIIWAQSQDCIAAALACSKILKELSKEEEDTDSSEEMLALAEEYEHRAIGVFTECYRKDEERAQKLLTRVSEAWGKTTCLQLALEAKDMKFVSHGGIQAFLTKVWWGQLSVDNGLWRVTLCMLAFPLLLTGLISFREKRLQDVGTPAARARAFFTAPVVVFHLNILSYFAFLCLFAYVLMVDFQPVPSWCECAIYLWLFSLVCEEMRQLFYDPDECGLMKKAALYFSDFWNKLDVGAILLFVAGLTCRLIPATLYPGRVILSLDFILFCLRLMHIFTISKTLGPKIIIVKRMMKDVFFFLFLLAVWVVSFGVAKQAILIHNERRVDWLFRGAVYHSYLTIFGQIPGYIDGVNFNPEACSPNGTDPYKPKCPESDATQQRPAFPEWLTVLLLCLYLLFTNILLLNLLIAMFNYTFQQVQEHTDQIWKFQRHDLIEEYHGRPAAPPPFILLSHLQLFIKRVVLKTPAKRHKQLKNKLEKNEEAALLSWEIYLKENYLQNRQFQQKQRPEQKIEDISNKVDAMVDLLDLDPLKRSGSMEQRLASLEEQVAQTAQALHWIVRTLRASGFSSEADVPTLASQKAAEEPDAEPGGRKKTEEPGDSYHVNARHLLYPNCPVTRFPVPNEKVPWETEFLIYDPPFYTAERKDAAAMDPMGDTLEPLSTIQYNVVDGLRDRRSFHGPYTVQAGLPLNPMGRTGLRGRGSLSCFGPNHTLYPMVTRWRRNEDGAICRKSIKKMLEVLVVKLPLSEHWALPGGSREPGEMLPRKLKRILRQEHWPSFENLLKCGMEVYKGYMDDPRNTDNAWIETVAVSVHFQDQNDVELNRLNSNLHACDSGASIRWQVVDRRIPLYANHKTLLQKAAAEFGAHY
T1 sequence (O94759 whole entry): as the sequence (O94759 whole entry H995A) above, with A995H counted along it
Sequence of Transient receptor potential cation channel subfamily M member 2 (Homo sapiens), O94759 [D964A] (O94759 whole entry D964A): as the sequence (O94759 whole entry H995A) above, with D964A, A995H counted along it

inhibition [1]	inhibition [2]	Compound	further results
Active		O=C1NC(c2c[nH]nc2-c2ccccc2)Nc2c(Br)cccc21 (stereo not given)	
Active		O=C1NC(c2c[nH]nc2-c2ccccc2)Nc2c(Br)cc(Br)cc21 (stereo not given)	
	51%	Cc1cc(Cl)cc2c1NC(c1c[nH]nc1-c1ccc(Br)cc1)NC2=O (stereo not given)	
Active		O=C1NC(c2c[nH]nc2-c2ccc(Cl)cc2)Nc2ccccc21 (stereo not given)	
Active		O=c1[nH]c(-c2c[nH]nc2-c2ccccc2)nc2ccc(Cl)cc12	
Active		Cc1cccc2c1C(=O)NC(c1c[nH]nc1-c1ccccc1)N2 (stereo not given)	
	27.9%	O=C1NC(c2c[nH]nc2-c2ccccc2)Nc2ccc(Cl)cc21 (stereo not given)	
Active		O=C1NC(c2cncn2Cc2ccc(Cl)cc2)Nc2ccccc21 (stereo not given)	
Active		O=c1[nH]c(-c2c[nH]nc2-c2ccccc2)nc2ncccc12	
		O=C1NC(c2c[nH]nc2-c2cccc3ccccc23)Nc2c(I)cc(Cl)cc21 (stereo not given)	inhibition [3]: 19.9%
Active		O=C1NC(c2c[nH]nc2-c2ccccc2)Nc2c(I)cc(I)cc21 (stereo not given)	
Active		O=C1NC(c2c[nH]nc2-c2ccccc2)Nc2cccc(Cl)c21 (stereo not given)	
Active		Cc1cc(Cl)cc2c(=O)[nH]c(-c3c[nH]nc3-c3ccccc3)nc12	
	60.5%	Cc1cc(C)c2c(c1)C(=O)NC(c1c[nH]nc1-c1ccccc1)N2 (stereo not given)	
	Active	Cc1cc(Cl)cc2c1N[C@H](c1c[nH]nc1-c1ccccc1)NC2=O	
Active		Cc1cc(C)c2nc(-c3c[nH]nc3-c3ccccc3)[nH]c(=O)c2c1	
Active	55 to 68.1%	O=C1NC(c2c[nH]nc2-c2ccccc2)Nc2ccccc21 (stereo not given)	inhibition [4]: 40 to 50%; inhibition [5]: inactive; inhibition [6]: 4%; inhibition [7]: inactive
	21.2%	Cc1cccc2c(=O)[nH]c(-c3c[nH]nc3-c3ccccc3)nc12	
	89.1%	CCCCCc1ccc(/C=C/C(=O)Nc2ccccc2C(=O)O)cc1	IC50 [8]: 3.9 µM; IC50 [9]: 0.32 µM; inhibition [3]: 75.9%
Active		Cc1cc(I)cc2c1NC(c1c[nH]nc1-c1ccccc1)NC2=O (stereo not given)	
	89.4%	O=C1NC(c2c[nH]nc2-c2ccccc2)Nc2c(I)cc(Cl)cc21 (stereo not given)	inhibition [3]: 39.6%
	Active	Cc1cc(Cl)cc2c1N[C@@H](c1c[nH]nc1-c1ccccc1)NC2=O	
	28.7%	O=c1[nH]c(-c2c[nH]nc2-c2ccccc2)nc2ccccc12	
	37.2%	O=C1NC(c2c[nH]nc2-c2ccccc2)Nc2c(F)cc(F)cc21 (stereo not given)	

inhibition [1]	inhibition [2]	Compound	further results
	92.8%	Cc1cc(Br)cc2c1NC(c1c[nH]nc1-c1ccccc1)NC2=O (stereo not given)	inhibition [10]: 19%; IC50 [9]: 4.6 µM; inhibition [3]: 50.1%; inhibition [11]: Active
	16.9%	Cc1cc(Cl)cc2c1NC(c1cn[nH]c1)NC2=O (stereo not given)	
	50.4%	COc1cc(Br)cc2c1NC(c1c[nH]nc1-c1ccccc1)NC2=O (stereo not given)	
	90.4%	Cc1cc(Cl)cc2c1NC(c1c[nH]nc1-c1ccc([N+](=O)[O-])cc1)NC2=O (stereo not given)	inhibition [3]: 43.4%
Active		O=c1[nH]c(SCc2ccncc2)nc2ccccc12	
		O=C1NC(c2c[nH]nc2-c2ccc([N+](=O)[O-])cc2)Nc2c(I)cc(Cl)cc21 (stereo not given)	inhibition [3]: 34.9%
	90.2%	Cc1cc(Cl)cc2c1NC(c1c[nH]nc1-c1cccc3ccccc13)NC2=O (stereo not given)	inhibition [10]: inactive; IC50 [9]: 4 µM; inhibition [3]: 50.9%; inhibition [11]: inactive
Active		O=C1NC(c2c[nH]nc2-c2ccccc2)Nc2cc(Br)ccc21 (stereo not given)	
		Cc1cc(Br)cc2c1NC(c1c[nH]nc1-c1ccc([N+](=O)[O-])cc1)NC2=O (stereo not given)	inhibition [3]: 42.1%
Active		O=C1NC(c2c[nH]nc2-c2ccccc2)Nc2c1cccc2[N+](=O)[O-] (stereo not given)	
	17.9%	Cc1cc(Cl)cc2c1NC(c1c[nH]nc1-c1ccccc1Br)NC2=O (stereo not given)	
	90.2%	Cc1cc(Cl)cc2c1NC(c1c[nH]nc1-c1ccccc1)NC2=O (stereo not given)	inhibition [10]: 27%; IC50 [9]: 5.1 µM; inhibition [3]: 46.4%; inhibition [11]: Active
Active		O=C1NC(c2c[nH]nc2-c2ccccc2)Nc2c(Cl)cc(Cl)cc21 (stereo not given)	
	39.2%	Cc1cccc2c1NC(c1c[nH]nc1-c1ccccc1)NC2=O (stereo not given)	
	42.7%	Cc1cc(F)cc2c1NC(c1c[nH]nc1-c1ccccc1)NC2=O (stereo not given)	
Active		O=C1NC(c2c[nH]nc2-c2ccccc2)Nc2c(Br)cc(F)cc21 (stereo not given)	
Active		O=C1NC(c2cc(-c3ccccc3)c[nH]2)Nc2ccccc21 (stereo not given)	
Active		Cc1cc(Br)c2c(c1)C(=O)NC(c1c[nH]nc1-c1ccccc1)N2 (stereo not given)	
	34.8%	O=C1NC(c2c[nH]nc2-c2ccccc2)Nc2ccc(F)cc21 (stereo not given)	
		Cc1cc(Br)cc2c1NC(c1c[nH]nc1-c1cccc3ccccc13)NC2=O (stereo not given)	inhibition [10]: inactive; inhibition [6]: inactive; IC50 [9]: 3.7 µM; inhibition [3]: 48.7%; inhibition [11]: inactive
	17%	Cc1cc(Cl)cc2c1NC(c1c[nH]nc1-c1ccc(-c3ccccc3)cc1)NC2=O (stereo not given)	
	10.3%	Cc1cc(Cl)cc2c1NC(c1c[nH]nc1-c1ccc(Cl)cc1)NC2=O (stereo not given)	
		Nc1ncnc2c1ncn2[C@@H]1O[C@H](COP(=O)(O)O)[C@@H](O)[C@H]1O	inhibition [4]: Active; inhibition [6]: inactive; inhibition [9]: Dose-dependent effect

Reference: ChEMBL document CHEMBL4152243, “Design, synthesis and biological activities of 2,3-dihydroquinazolin-4(1H)-one derivatives as TRPM2 inhibitors” (Eur J Med Chem, 2018)
